Hits are enriched below; roughly 1.3% of the tested compounds scored in any of these assays.
CAL PDZ FP-1 = inhibitors of human CAL PDZ peptide binding. Q9HD26. purified CAL PDZ, TMR-peptide fluorescence polarization, 1 h. inhibition, % at 24.9 µM. 300,000 compounds, 0.92% hits. AID 602252;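 active = mean inhibition of at least 30% with at least half of replicates also reaching 30%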;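 note: 0% = DMSO neutral control and 100% = excess unlabeled competitor peptide PRC23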
LANA DNA inh = blocks KSHV LANA C-terminal domain binding to DNA. MBP-C-LANA/FAM-LBS DNA binding, fluorescence polarization. inhibition, % at 9 µM. AID 504423. 340,000 compounds, 0.078% hits;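 active = highest replicate inhibition at or above 60% at 9 µM, even if other replicates fall short; inactive = all replicates below 60% inhibition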;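 note: 0% = neutral control wells and 100% = 4 µM acridine orange control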
CAL PDZ FP-2 = inhibitors of human CAL PDZ peptide binding | Q9HD26 | purified CAL PDZ, TMR-peptide fluorescence polarization, 1 h | inhibition, % at 20 µM | 330,000 compounds, 0.02% hits | AID 504414;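 active = highest replicate inhibition of at least 40%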;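 note: plate controls were DMSO neutral control wells for no effect and unlabeled competitor peptide control wells for full effect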
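material = purified tagged CAL PDZ domain construct (CerCALP) | buffer or medium = sodium phosphate/NaCl buffer pH 7.4 with TCEP, IgG, Thesit | reagent = TMR-labelled reporter peptide T*-PRC34 bound in PDZ groove | incubation = 1 h room-temperature incubation prior to read | measured by = fluorescence polarization (mP) | evaluation = percent inhibition from loss of millipolarization | control set = unlabelled peptide and DMSO controls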
RTF Ca sens act = cardiac RTF calcium sensitization; 340,000 compounds, 0.24% hits; P19429+P45379; activation, % at 7.2 µM; IANBD-labeled TnC RTF fluorescence at EC20 calcium; 0% EC20 calcium, 100% full calcium;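 active = activation above the mean over all tested compounds plus 3 SD, cut at about 30% in these data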;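 note: rise in fluorescence read as greater calcium sensitivity of cardiac thin filaments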
RTF Ca sens inh = cardiac RTF calcium desensitization; P19429+P45379; IANBD-labeled cardiac RTF, Ca2+ fluorescence; inhibition, % at 7.15 µM; 340,000 compounds, 0.12% hits;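 active = inhibition above the mean inhibition of all tested compounds plus 3 SD, cut at about 17% in these data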;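 note: assay run at fixed EC70 calcium of 1.6 mM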
Keap1 Nrf2 FP = Keap1-Nrf2 (human) interaction inhibition | 340,000 compounds, 0.15% hits | inhibition, % at 9.4 µM | AID 504523 | Keap1 Kelch-Nrf2 peptide fluorescence polarization, 1536-well | Q14145; in the data active = inhibition above about 12%;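 note: human Keap1 Kelch domain with fluorescein labeled Nrf2 9mer peptide probe; 0% = neutral control wells and 100% = peptide positive control; higher means more block of Keap1 binding to Nrf2 peptide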
Target sequence (Q14145 whole entry, looked up, the tested form may be a part): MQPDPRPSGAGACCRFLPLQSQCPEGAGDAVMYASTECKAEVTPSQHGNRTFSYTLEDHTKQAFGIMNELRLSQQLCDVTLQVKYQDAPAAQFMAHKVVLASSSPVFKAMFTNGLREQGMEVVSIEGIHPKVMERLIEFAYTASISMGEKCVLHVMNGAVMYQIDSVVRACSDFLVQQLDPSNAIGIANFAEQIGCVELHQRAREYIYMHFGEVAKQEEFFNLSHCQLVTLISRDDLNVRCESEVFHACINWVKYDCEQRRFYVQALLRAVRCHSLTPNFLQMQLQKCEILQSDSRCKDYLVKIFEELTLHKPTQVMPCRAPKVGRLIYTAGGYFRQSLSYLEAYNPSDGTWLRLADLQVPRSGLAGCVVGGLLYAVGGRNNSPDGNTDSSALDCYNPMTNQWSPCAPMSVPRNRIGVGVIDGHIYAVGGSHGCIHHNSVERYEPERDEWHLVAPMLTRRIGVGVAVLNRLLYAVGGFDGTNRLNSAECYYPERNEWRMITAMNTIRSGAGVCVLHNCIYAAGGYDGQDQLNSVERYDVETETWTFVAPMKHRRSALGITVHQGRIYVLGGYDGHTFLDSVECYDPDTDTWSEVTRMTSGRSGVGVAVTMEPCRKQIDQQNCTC
* hit, by the source's call; i = inactive; . = no result shown.

SMILES	CAL PDZ FP-1	LANA DNA inh	CAL PDZ FP-2	RTF Ca sens act	RTF Ca sens inh	Keap1 Nrf2 FP
O=C(c1ccccc1)[C@@H]1[C@@H]2C(=O)N(c3ccc(F)cc3)C(=O)[C@@H]2C2CCCN21 (some centres undefined)	-2.3	14.2	-2.8	15.9	-22.9	2.4
COc1ccc(S(N)(=O)=O)cc1C(=O)OCC(=O)Nc1ncc(Cl)c(C)c1Cl	-5.1	-0.2	0.3	6.1	-6.4	-4.0
COc1cccc(-n2c(CCn3nc(C)c([N+](=O)[O-])c3C)n[nH]c2=S)c1	15.7	0.0	-0.2	3.2	2.0	0.6
CC(C)c1cccc(C2=CC(=O)C[C@H](c3ccc4c(c3)OCO4)C2)c1	0.6	0.0	-0.6	6.0	-9.8	-5.1
O=C(NCCCCc1ccccc1)C1CCCC1	3.0	101.0*	-1.2	-3.8	1.5	-3.1
Oc1ccc(/C=C/c2ccc3ccccc3n2)cc1	69.3*	-0.7	0.3	9.1	-13.4	-3.2
O=c1nccc(Nc2ccccc2)[nH]1	62.7*	-1.7	-0.2	0.7	2.0	-0.4
COc1ccc(/C=C(\C#N)C(=O)NCC(c2ccc(F)cc2)N2CCOCC2)cc1 (centres undefined)	77.5*	0.0	0.2	6.2	-14.0	-6.1
CN1CCN(C(=O)c2cc(Cl)cc(Cl)c2)CC1	63.9*	5.6	.	1.4	-4.9	2.0
CC(/C=N/NC(=O)c1ccncc1)=C\c1ccccc1	-0.7	-4.1	-5.8	1.0	0.0	-5.4
C=CCN1C=CC(=C/C=C(/C#N)C(=O)OCC)C=C1	-2.0	-58.5	-0.4	123.0*	-130.0	-213.4
O=c1[nH]c2ccccc2c2nc3ccccn3c12	-3.1	-1.1	0.3	2.2	0.4	-3.1
CCc1ccccc1NC(=O)CC1SCCNC1=O (centres undefined)	32.0*	-0.2	-1.4	1.7	0.9	1.1
N#CC(=C(O)COC(=O)CCCNC(=O)c1ccc(Cl)cc1)c1nc2ccccc2[nH]1	-3.9	-3.2	0.7	-4.4	-5.8	-2.7
CN(C(=O)c1cccc(NC(=O)Cc2ccc(NC(=O)C3CCCN(C(=O)C4CCC4)C3)cc2)c1)C1CCCC1 (centres undefined)	-0.4	-0.1	-0.1	-1.4	-5.4	2.1
CC(C)(C)N(Cc1ccccc1)C(=O)COC(=O)c1ccc(S(=O)(=O)N2CCOCC2)cc1	39.1*	1.5	-0.4	-5.2	1.2	5.0
O=C(/C=C/c1cccc([N+](=O)[O-])c1)NCCSCc1cccc(Cl)c1	51.7*	-0.7	-0.2	2.9	1.7	-3.3
COc1ccc(C(CNC(=O)COc2ccccc2C#N)N2CCOCC2)cc1 (centres undefined)	2.5	-0.2	-1.5	-0.8	-9.9	-1.2
O=C(N[C@@H](Cc1c[nH]c2ccccc12)C(=O)O)C1CCN(S(=O)(=O)c2ccc(Cl)cc2)CC1	32.2*	0.3	-0.8	-10.4	4.8	-0.1
CCOC(=O)c1ccc(S(=O)(=O)N2CCN(S(=O)(=O)CC)CC2)cc1	64.9*	-1.0	-2.0	-1.0	-5.1	-1.4
Nc1ccc(Oc2cccc(Oc3ccc(N)cc3)c2)cc1	38.9*	2.0	-4.0	-0.1	1.6	-1.8
CCN(C(=O)COC(=O)c1[nH]c(C)c(C(C)=O)c1C)c1c(N)n(Cc2ccccc2)c(=O)[nH]c1=O	-2.1	-2.0	-1.1	1.9	-3.7	-0.1
COc1ccc(C(=O)OC2CCN(C)CC2)cc1	.	-0.3	-0.5	-5.2	5.5	-2.9
N#Cc1ccccc1NC(=O)COC(=O)COc1ccccc1[N+](=O)[O-]	35.4*	0.4	-0.5	1.7	-11.2	0.3
Cc1nn(-c2cccc(Cl)c2)c2nc(C(F)(F)F)[nH]c(=O)c12	43.2*	0.1	-2.1	2.2	4.9	-7.8
SMILES	CAL PDZ FP-1	LANA DNA inh	CAL PDZ FP-2	RTF Ca sens act	RTF Ca sens inh	Keap1 Nrf2 FP
CCN1CCN(c2ncc3c(n2)CC(c2cc(OC)c(OC)c(OC)c2)CC3=O)CC1 (centres undefined)	49.6*	-0.3	-0.6	-0.1	-3.9	5.0
COc1ccc(C(=O)N[C@H](C(=O)OCc2nc3ccsc3c(=O)[nH]2)C(C)C)cc1	-2.4	-0.1	-2.2	3.3	0.1	-3.0
CCCCNCc1cc(OCC)c(OCC(N)=O)cc1Br	37.5*	-0.4	-3.3	7.7	-4.5	-7.2
Cc1nc(CN(C)C(=O)C2CCC(=O)N(CCc3cccc(F)c3)C2)cs1 (centres undefined)	57.1*	-0.1	0.8	-1.6	-3.5	-1.2
CCN1CCc2c(sc(NC(=O)Nc3ccc(Cl)c(Cl)c3)c2C(N)=O)C1	-2.3	18.4	-0.2	152.1*	i	-46.9
COc1ccc2oc(=O)c(C(=O)NC(C)c3ccccc3)cc2c1 (centres undefined)	.	-1.5	-1.8	-2.4	3.8	-6.4
CN(Cc1nc2ccccc2c(=O)[nH]1)C(=O)c1cccc(NC(=O)c2cccs2)c1	66.2*	1.0	-0.9	4.7	8.5	-1.1
CN(C)c1ccc(C(=O)/C=C/c2cccnc2)cc1	0.2	1.9	-0.5	-3.0	-10.8	2.6
CSc1cccc(NC(=S)Nc2ccc(F)cc2)c1	0.1	-0.2	-0.7	6.9	-7.7	4.8
CC(C)C(NC(=O)C12CC3CC(CC(C3)C1)C2)C(=O)O (centres undefined)	1.9	1.6	-0.3	-1.6	5.6	0.1
Oc1ccc(N=Cc2ccc(O)c(O)c2)cc1	3.6	0.9	0.5	-2.3	-8.4	-0.5
CCN(CC)c1ccc2cc(C(=O)Nc3ccccn3)c(=O)oc2c1	-4.2	9.3	-3.6	52.8*	-32.4	1.3
CCOC(=O)C1=CNS(=O)(=O)NC1c1ccc(C#N)cc1 (centres undefined)	2.3	1.9	0.6	-6.9	1.2	-3.3
CCc1ccc(NC2=CC(=O)CC(c3ccco3)C2)cc1 (centres undefined)	49.5*	-0.4	-1.3	-7.5	10.5	-1.6
O=C(CCc1ccc(S(=O)(=O)N2CCOCC2)cc1)OCC(=O)c1ccccc1	-2.8	0.3	0.2	37.0*	-2.6	-8.6
O=C(Cn1c(C(=O)OCCO)cc2ccccc21)c1ccccc1	.	-0.8	0.9	9.7	-6.5	-5.4
COc1ccc(/C=C(\C#N)c2nc3ccccc3[nH]2)cc1O	-4.2	-1.1	-2.1	-5.6	-1.1	-3.0
Cc1ccc(NC(=O)c2c(C)noc2C)cc1S(=O)(=O)N1CCOCC1	6.1	-0.3	0.6	-1.6	-0.7	-1.4
CCOc1ccc(C=NNc2ccc(S(=O)(=O)Nc3ccccc3C(=O)O)cc2[N+](=O)[O-])cc1	-3.0	0.5	-3.1	-16.7	0.4	0.8
O=C(/C=C/c1cccc2ccccc12)N1CCOCC1	48.7*	1.1	-0.7	-3.4	4.4	-2.8
Cc1ccc(NC(=O)c2nc[nH]c2C(=O)N(C)Cc2ccccc2)cc1	-3.0	2.4	-1.5	-5.5	-4.4	0.2
COc1cc(/C=C2\CCC(C)C3=C(c4cc(OC)c(OC)c(OC)c4)C(C#N)=C(N)OC32)cc(OC)c1OC (centres undefined)	-0.9	0.9	-0.4	39.9*	-57.1	-10.6
N#C/C(=C\c1c[nH]c2ccc(Br)cc12)c1ccccn1	-2.0	-0.8	.	4.7	-11.9	-6.0

High-throughput results from PubChem.
